Compounds with a hit are over-represented: about 2% of the library has one in this group of screens.
eIF4E-4G inh – inhibitors of eIF4E and eIF4G interaction in translation initiation. TR-FRET eIF4E-eIF4GI(517-606) binding, 2 h. inhibition, % at 21.7 µM. 0.37% of 220,000 active. AID 782;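 note: 0% = full FRET control wells and 100% = background wells lacking eIF4GI fragment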
Hck Nef HTS – blocks Nef-activated human Hck kinase; P08631; Recombinant Hck-YEEI plus Nef, Z-Lyte FRET kinase assay; inhibition, % at 20 µM; 0.68% of 220,000 active; AID 463187;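 active = Hck-Nef kinase inhibition above about 50%, limit read from the data; inactive = inhibition below that limit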;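 note: 0% = DMSO with Hck plus Nef and 100% = Hck alone without Nef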
Target sequence (P08631 whole entry, looked up): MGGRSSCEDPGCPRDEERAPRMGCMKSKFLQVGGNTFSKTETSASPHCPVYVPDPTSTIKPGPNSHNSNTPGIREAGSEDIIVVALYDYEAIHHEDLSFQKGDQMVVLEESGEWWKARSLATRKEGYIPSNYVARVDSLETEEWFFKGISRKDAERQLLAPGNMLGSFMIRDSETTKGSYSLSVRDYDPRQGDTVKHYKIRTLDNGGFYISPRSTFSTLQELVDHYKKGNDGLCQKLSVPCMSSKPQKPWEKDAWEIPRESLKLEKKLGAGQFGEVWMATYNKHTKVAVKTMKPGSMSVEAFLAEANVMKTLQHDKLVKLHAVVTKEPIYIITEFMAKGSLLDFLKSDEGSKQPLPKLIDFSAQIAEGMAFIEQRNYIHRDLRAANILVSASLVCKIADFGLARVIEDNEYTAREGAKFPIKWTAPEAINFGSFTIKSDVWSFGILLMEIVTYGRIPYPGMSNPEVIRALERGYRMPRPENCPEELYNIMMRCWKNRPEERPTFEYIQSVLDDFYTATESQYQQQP
Diaph act CS – counter-screen for diaphorase-based assays: diaphorase activators and chemical reducers; activation factor at 20 µM; AID 1229; 0.005% of 190,000 active; Diaphorase/resazurin coupled assay, resorufin fluorescence, 16 min; active compounds read high; 1 = vehicle wells, 0 = NADH-free wells;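 active = diaphorase activity raised at least twofold by the compound at 20 µM; inactive = activation factor below 2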
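Assay system: Purified diaphorase enzyme from Clostridium kluyveri | Amount: Enzyme 0.07 U/mL final | Dosing: Compound 20 µM once, DMSO 1% | Timing: 16 min reaction at room temperature | Detection: Fluorescence, excitation 544 nm and emission 590 nm | Evaluation: Higher resorufin formation from activation or reduction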
14-3-3 Bad inh – disrupts binding of bovine 14-3-3 zeta to phospho-Bad peptide; P63103; TR-FRET 14-3-3zeta/Dy647-pBad peptide displacement, 1 h; inhibition, % at 21.7 µM; 0.71% of 220,000 active;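 active = inhibition above about 70%, limit read from the data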;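 note: 0% = full 14-3-3 plus peptide FRET controls and 100% = background without 14-3-3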
p47phox inh – blocks human p47phox regulatory protein of NADPH oxidases | P14598 | p47phox/p22phox peptide binding, fluorescence polarization, 2 h | inhibition, % at 24.7 µM | 0.53% of 220,000 active;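 note: 0% = p47phox with labelled peptide and 100% = labelled peptide alone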
Numbers without * were called inactive; . = no result given; [ ] = remark or other dose.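 Rule for the calls, unless noted: active = inhibition above about 30% (limit read from the data); inactive = the rest.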

SMILES	eIF4E-4G inh	Hck Nef HTS	Diaph act CS	14-3-3 Bad inh	p47phox inh
CC(C)CC(c1nnnn1Cc1ccccc1)N1CCN(C(=O)c2ccco2)CC1 (configuration not stated)	2	0	0.9	86*	-8
COc1ccc(Nc2nc(-c3cccs3)cs2)c(OC)c1	6	-11	0.9	78*	-6
COc1ccc(-n2c(SCc3ccc([N+](=O)[O-])cc3)nnc2-c2ccc(C)cc2)cc1	1	-4	1	92*[fluorescence artefact?]	-6
CCCCc1cc(=O)oc2c(CN(C)C)c(O)c(Cl)cc12	.	117*	1	.	-98
Cc1cnc(NC(=O)c2ccc(-c3nc4ccccc4s3)o2)s1	59*[fluorescence artefact?]	1	0.7	-4	-34
CCOC(=O)C1=C(C)OC(N)=C(C#N)C1c1cc(C)sc1C (configuration not stated)	7	1	1	-1	-12
Cc1cc(=O)oc2cc(NS(=O)(=O)c3ccc(F)cc3)ccc12	6	106*	.	24	5
Cc1ccc(C)c(NC(=O)c2sc(Cl)nc2-c2ccccc2)c1	3	10	0.9	-9	2
Cn1nc(-c2ccccc2)c(CSc2ccccc2)c1Cl	.	-19	0.9	.	139*
COc1cc(/C=N/NC(=O)c2cccc(S(=O)(=O)N3CCCCC3)c2)cc(Br)c1O	5	0	0.8	-25	-14
CN1CCN(CCCNC(=O)Cn2ncc3c4ccccc4n(C)c3c2=O)CC1	-1	7	1	2	-2
CCn1c(NC(=O)c2ccccc2F)c(-c2cccs2)c(=O)c2ccccc21	0	3	.	-2	1
Cc1ccccc1NC(=O)C(NC1CCCCC1)C(C)C (configuration not stated)	4	17	0.8	3	7
CCn1c(C)c(C(C)=O)c(N2CCCC2)nc1=S	-3	0	0.4	-1	0
Cc1ccc(/C=C2\SC(=S)N(C3CCS(=O)(=O)C3)C2=O)o1 (configuration not stated)	3	24	0.7	-3	-20
COc1ccc(CCN(C)C(=O)C2CCN(Cc3ccc(C)cc3)CC2)cc1OC	1	22	0.9	0	-3
C=CCc1cc(C)ccc1OCCn1ccnc1	-16	-2	0.8	72*	-12
COc1ccc(C(O)c2nccc3cc(OC)c(OC)cc23)cc1OC (configuration not stated)	-2	5	0.9	92*	1
COc1ccccc1-c1nc(SCC(=O)NCC2CCCO2)c2c(=O)n(C)c(=O)n(C)c2n1 (configuration not stated)	0	-12	0.8	-4	11
COc1ccc(-c2cc3ccccc3n2CC(O)CN2CCCCC2)cc1 (configuration not stated)	1	32	.	9	-4
CCOC(=O)C1CCCN(C(=O)c2csc(-c3ccc4c(c3)CCO4)n2)C1 (configuration not stated)	0	8	.	-2	5
Cc1nc(N2CCOCC2)nc(Oc2ccccc2)c1[N+](=O)[O-]	-3	17	.	1	-1
O=C(O)CSc1nnc(-c2ccc(S(=O)(=O)N3CCCC3)cc2)n1Cc1ccco1	3	0	1	85*	-6
O=C(c1cccc(S(=O)(=O)N2CCc3ccccc32)c1)N1CCN(c2ccccn2)CC1	0	7	0.9	-2	-3
Nc1ccc(N(c2ccccc2)c2ccc(N)cc2)cc1	41*[fluorescence artefact?]	1	0.9	-20	-5
SMILES	eIF4E-4G inh	Hck Nef HTS	Diaph act CS	14-3-3 Bad inh	p47phox inh
Cc1ccc(NC(=O)CN2C(=O)N/C(=C/c3ccco3)C2=O)cc1	15	6	0.9	4	3
O=C(NC(=S)NN1CCCCC1c1cccnc1)c1ccc(Cl)cc1Cl (configuration not stated)	1	7	.	-6	-11
Cc1cccc(-n2c(=O)c(C#N)cc3c(=O)n4ccccc4nc32)c1	0	199*	0.9	3	14
CC(C)(C)NC(=O)c1sccc1C(=O)O	4	4	.	77*	-14
COc1cc2ccccc2cc1C(=O)NC(=S)Nc1cccc(C(=O)O)c1C	2	11	.	1	21
Cc1ccc(OCC(=O)NNc2c3ccccc3nc3ccccc23)cc1	-7	12	0.9	17	30*
COc1ccc(C(CC(=O)N2CCCC2)c2c(OC)cc(OC)c3c(-c4ccccc4)cc(=O)oc23)cc1 (configuration not stated)	34*	29	.	40	-9
COc1cc(-c2nc3ccc4ccccc4c3c3c2CCC3)cc(OC)c1OC	2	2	0.7	71*	-34
Nc1ccc(N2CCN(c3ccc(F)cc3)CC2)cc1	26	7	0.9	-4	-11
COc1ccc(N/N=C(/C(N)=O)C2=NC(C)(C)Cc3ccccc32)cc1	10	54*	0.7	-19	-7
CCC1=NN(C(=O)Cc2ccc([N+](=O)[O-])cc2)C(O)(C(F)(F)F)C1 (configuration not stated)	-1	-16	.	-3	-5
COc1ccc(-c2csc(NC(=O)CCS(=O)(=O)c3ccccc3)n2)c(OC)c1	-2	18	.	-8	-65
COc1ccc(-n2nc(C(=O)NCC(=O)Nc3ccccn3)c3ccccc3c2=O)cc1Cl	-14	1	1.1	72*	22
NCC12CC3CC(C1)CC(c1ccc(Cl)cc1)(C3)C2	3	11	1.2	5	-21
CN(C)c1cc(-c2ccc(Br)cc2)oc(=O)c1Cl	-2	9	.	-2	-4
CC[n+]1c(/C=C/c2c[nH]c3ccccc23)ccc2cc(C)ccc21	32*	6	1	-19	-168
CCC(=O)Oc1ccc2c(C)c(Cl)c(=O)oc2c1	12	109*	0.9	-9	-13
O=C1OC(c2ccc(Br)cc2)=N/C1=C\c1ccco1	4	7	1	0	-8
O=C(c1ccc(S(=O)(=O)N2CCCCC2)cc1)N1CCc2ccccc2C1	3	21	0.7	-8	14
COc1cccc(C2C(C(=O)Nc3nc4ccccc4s3)=C(C)NC3=C2C(=O)CC(C)(C)C3)c1OC (configuration not stated)	-1	57*	1.1	1	-15
Cc1ccc(-c2c(C(=O)Nc3ccccc3C)c(C)[nH]c(=S)c2C#N)o1	-2	56*	0.9	0	-6
CCOc1ccc(NC(=O)Cn2nnc3c(cnn3-c3ccc(F)cc3)c2=O)cc1	-2	10	0.9	8	-7
CC(C)c1ccc(NS(=O)(=O)c2ccc3[nH]cc(C(=O)N4CCC(C(N)=O)CC4)c(=O)c3c2)cc1	8	0	0.8	96*[fluorescence artefact?]	-7
CCOc1ccc(S(=O)(=O)n2nnc3ccccc32)cc1C(C)C	-5	3	0.9	71*	6
O=C(Nc1nc(-c2cccnc2)cs1)c1ccccc1Cl	-2	26	0.9	-4	-1

Screening data as filed in PubChem.
